Experiment [1] has as its target T1, Dopamine receptor (Rattus norvegicus) (UniProt P25115+P19020+P30729+P18901+P61169). Put plainly: Subcutaneous dose giving half-maximal decrease of Dopa formation in the rat brain (striatum). In kind it is functional, tissue-based.
For experiment [2], the target named is T2, Serotonin (5-HT) receptor (Rattus norvegicus) (UniProt P35563+P35365+P32305+P31388+Q9JJ16+P28564+P30994+Q62758+P08909+P14842+P30940+P35364+P19327+P28565). Put plainly: Subcutaneous dose giving half-maximal decrease of 5-HTP formation in the rat brain hemispheres (cortex). It is filed as functional, tissue-based. The procedure, abridged: (§1)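 Male Sprague-Dawley rats (200–350 g) were reserpinized. Reserpine was dissolved in glacial acetic acid and made up with 5.5% glucose. Test drug was given sc in saline, at neutral pH, 5 or 10 mL/kg. Brain-part 5-HTP formation was measured spectrofluorometrically. ED50 (half-maximal decrease) came from 4–6 dose levels, n = 3-5.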

Experiment [3] deals with T1, Dopamine receptor (Rattus norvegicus). Put plainly: Subcutaneous dose giving half-maximal decrease of Dopa formation in the rat brain (limbic). In kind it is functional, tissue-based.
The target of experiment [4] is T2, Serotonin (5-HT) receptor (Rattus norvegicus). Put plainly: Subcutaneous dose giving half-maximal decrease of 5-HTP formation in the rat brain (limbic). It is filed as functional, tissue-based. The procedure, abridged: as §1
Experiment [5] has the same target. Put plainly: Subcutaneous dose giving half-maximal decrease of 5-HTP formation in the rat brain (striatum). In kind it is functional, tissue-based. A digest of the protocol:
as §1

The test system of experiment [6] is Rattus norvegicus. The experiment in a line: Compound was tested for subcutaneous dose giving half-maximal decrease of 5-HTP formation in the rat brain (limbic); Inactive. It is filed as functional, organism-based. The procedure, abridged: as §1
In experiment [7] the test system is Rattus norvegicus. The experiment in a line: Compound was tested for subcutaneous dose giving half-maximal decrease of Dopa formation in the rat brain (striatum). In kind it is functional. As to conditions: sc.
In experiment [8] the test system is Rattus norvegicus. Put plainly: Compound was tested for subcutaneous dose giving half-maximal decrease of Dopa formation in the rat brain (limbic). It is filed as functional. As to conditions: sc.
In experiment [9] the test system is Rattus norvegicus. The experiment in a line: Compound was tested for subcutaneous dose giving half-maximal decrease of 5-HTP formation in the rat brain (striatum); Inactive. It is filed as functional, organism-based. The procedure, abridged: as §1
In experiment [10] the test system is Rattus norvegicus. Put plainly: Compound was tested for subcutaneous dose giving half-maximal decrease of 5-HTP formation in the rat brain hemispheres (cortex); Inactive. It is filed as functional, organism-based. The procedure, abridged: as §1

The source made the active and inactive calls. The rule behind the calls is not given here.

Consider `CCN(CC)C1CCc2cccc(O)c2C1` (stereo not given), for which the ED50 result in experiment [1] and in experiment [3] was “inactive” in each case. In addition, the ED50 in experiment [2] stood at 0.07 µmol/kg; in [4], 0.054 µmol/kg; in experiment [5], 0.068 µmol/kg.
`CCCCNC1CCc2cccc(O)c2C1` (stereo not given): the ED50 entry in experiment [1] and in experiment [3] was “inactive” throughout. For the same molecule, the results for the 50% effective dose (ED50) in experiment [2], in [4] and in [5] were 6.3 µmol/kg, 4.3 µmol/kg and 4.5 µmol/kg, respectively.
Consider `CCCN(CCC)[C@@H]1CCc2cccc(O)c2C1`, for which the ED50 entry in experiment [1] and in experiment [3] was “inactive” in each case. In addition, the 50% effective dose (ED50) in experiment [2] worked out at 0.05 µmol/kg; in [4] it was 0.036 µmol/kg; in experiment [5], 0.047 µmol/kg.
With `CCCCN(CCC)C1CCc2cccc(O)c2C1` (stereo not given), the ED50 entry in experiment [1] and in experiment [3] was “inactive” throughout. In addition, the ED50 in [2] was 0.34 µmol/kg; in [4], 0.27 µmol/kg; in experiment [5] it was 0.26 µmol/kg.
On to `CCCN(CCC)C1CCc2c(OC)ccc(OC)c2C1` (stereo not given), for which the ED50 entry in experiment [6], in [9] and in [10] was “inactive” each time. In addition, the figures for the ED50 in experiment [7] and in experiment [8] were 1.24 µmol/kg and 0.905 µmol/kg, respectively.
Turning to `CC(C)NC1CCc2cccc(O)c2C1` (stereo not given), the ED50 entry in experiment [1] and in experiment [3] was “inactive” throughout. Also, the 50% effective dose (ED50) in [2] turned out to be 4.1 µmol/kg; in experiment [4], 2.6 µmol/kg; in experiment [5] it was 2.9 µmol/kg.
Turning to `CCCN(CCC)[C@H]1CCc2cccc(O)c2C1`, the ED50 entry in experiment [1] and in experiment [3] was “inactive” in each case. Further, the ED50 in experiment [2] is 0.077 µmol/kg; in experiment [4] it was 0.061 µmol/kg; in experiment [5], 0.065 µmol/kg.
With `CCCN(CCC)C1CCc2cccc(OC)c2C1` (stereo not given), the ED50 result in experiment [1] and in experiment [3] was “inactive” each time. For the same molecule, the ED50 worked out at 0.23 µmol/kg in experiment [2], 0.34 µmol/kg in experiment [4] and 0.29 µmol/kg in [5].
Consider `CCN(CC)C(=O)[C@@H]1C=C2c3cccc4[nH]cc(c34)C[C@H]2N(C)C1` [LYSERGIDE], for which the ED50 in experiment [7] turned out to be 0.395 µmol/kg; in experiment [2] it was 0.036 µmol/kg; in experiment [8], 0.39 µmol/kg; in [4] it was 0.036 µmol/kg; in experiment [5] it was 0.035 µmol/kg.
On to `CCCCN(CCCC)C1CCc2cccc(O)c2C1` (stereo not given), for which the ED50 result in experiment [1] and in experiment [3] was “inactive” in each case. The values for the ED50 in experiment [2], in experiment [4] and in experiment [5] were 5.7 µmol/kg, 5 µmol/kg and 6.6 µmol/kg, respectively.
Turning to `CNC1CCc2cccc(O)c2C1` (stereo not given), the ED50 result in experiment [1] and in [3] was “inactive” throughout. Also, the ED50 in experiment [2] was 1.8 µmol/kg; in experiment [4], 1.5 µmol/kg; in [5], 1.6 µmol/kg.
For the molecule `CCCN(Cc1ccccc1)C1CCc2cccc(O)c2C1` (stereo not given), the ED50 entry in experiment [1] and in experiment [3] was “inactive” in each case. Further, the figures for the ED50 in experiment [2], in experiment [4] and in [5] were 2.3 µmol/kg, 2.7 µmol/kg and 2.9 µmol/kg, respectively.
In the case of `CN(C)C1CCc2cccc(O)c2C1` (stereo not given), the ED50 result in experiment [1] and in experiment [3] was “inactive” each time. In addition, the ED50 was determined as 0.36 µmol/kg in experiment [2], 0.38 µmol/kg in experiment [4] and 0.43 µmol/kg in experiment [5].
Consider `CCCCCCCCNC1CCc2cccc(O)c2C1` (stereo not given), for which the ED50 entry in experiment [6], in [1], in experiment [3], in [9] and in [10] was “inactive” in each case.
For `Oc1cccc2c1CC(N1CCCCC1)CC2` (stereo not given), the ED50 result in experiment [1] and in experiment [3] was “inactive” each time. In addition, the values for the ED50 in experiment [2], in experiment [4] and in experiment [5] were 1.4 µmol/kg, 1.6 µmol/kg and 1.1 µmol/kg, respectively.
Take `CCCN(CC)C1CCc2cccc(O)c2C1` (stereo not given): the ED50 entry in experiment [1] and in experiment [3] was “inactive” in each case. Further, the 50% effective dose (ED50) was 0.066 µmol/kg in [2], 0.057 µmol/kg in experiment [4] and 0.059 µmol/kg in experiment [5].
With `CCNC1CCc2cccc(O)c2C1` (stereo not given), the ED50 result in [1] and in experiment [3] was “inactive” each time. Moreover, the 50% effective dose (ED50) in experiment [2] came to 0.22 µmol/kg; in experiment [4], 0.27 µmol/kg; in [5], 0.2 µmol/kg.
For `CCCNC1CCc2cccc(O)c2C1` (stereo not given), the ED50 result in [1] and in [3] was “inactive” in each case. Also, the ED50 in experiment [2] was found to be 0.18 µmol/kg; in [4], 0.14 µmol/kg; in [5] it was 0.15 µmol/kg.
Take `CCCN(CCC)C1CCc2cccc(O)c2C1` (racemic): the ED50 result in [1] and in [3] was “inactive” each time. The ED50 in [2] was 0.063 µmol/kg; in experiment [4], 0.052 µmol/kg; in [5], 0.052 µmol/kg.
`CCCN(CCC)C1CCc2c(O)ccc(O)c2C1` (stereo not given): the ED50 result in [6], in experiment [9] and in experiment [10] was “inactive” each time. Moreover, the ED50 worked out at 5.4 µmol/kg in [7] and 5.2 µmol/kg in experiment [8].

These data come from ChEMBL document CHEMBL1122750, “8-Hydroxy-2-(alkylamino)tetralins and related compounds as central 5-hydroxytryptamine receptor agonists” (1984).
